# Measurements gathered from unrelated publications.
# Compare with care: the assays were run in different laboratories.
# Target: Mu-type opioid receptor (Oprm1, Rattus norvegicus, UniProt P33535)
Compound,assay,conditions,Ki [nM]
Oc1cccc([C@]23CCC[C@H]([C@H]2O)N(CC=Cc2ccccc2)CC3)c1,"ligand displacement, radioligand",,0.74
CCCC[C@@H](NC(=O)[C@@H](N)Cc1c(C)cc(O)cc1C)C(=O)NCC(=O)N[C@@H](Cc1ccc(F)cc1)C(=O)N(C)CCC[C@@]1(c2ccc(F)cc2)OCc2cc(C#N)ccc21,cell-free assay,,1
Cc1cc(O)cc(C)c1C[C@H](N)C(=O)N[C@H](CCCNC(=N)N)C(=O)N[C@@H](Cc1c(C)cccc1C(C)C)C(=O)N[C@@H](CCCCN)C(N)=O,"ligand displacement, radioligand",cell membranes,0.155
Cc1cc(O)cc(C)c1C[C@H](C)C(=O)N[C@@H]1C/C=C/CC[C@@H](C(N)=O)NC(=O)[C@H](Cc2ccccc2)NC(=O)[C@H](Cc2ccccc2)NC1=O,"ligand displacement, radioligand",cell membranes,323
Cc1cc(O)cc(C)c1C[C@H](N)C(=O)N1CCc2ccc(Cc3ccc(N)cc3)cc2C1,"ligand displacement, radioligand",cell membranes,47
NC(N)=Nc1ccc2[nH]c3c(c2c1)C[C@@]1(O)[C@H]2Cc4ccc(O)c5c4[C@@]1(CCN2CC1CC1)[C@H]3O5,"ligand displacement, radioligand",cell membranes,9.04
Cc1cccc(C)c1C[C@H](NC(=O)[C@@H](CCCNC(=N)N)NC(=O)[C@@H](N)Cc1c(C)cc(O)cc1C)C(=O)N[C@@H](CCCCN)C(N)=O,"ligand displacement, radioligand",cell membranes,0.00935
C[C@@H](NC(=O)[C@@H](N)Cc1ccc(O)cc1)C(=O)NCC(=O)N[C@@H](Cc1ccccc1)C(=O)N(C)CCC[C@@]1(c2ccc(F)cc2)OCc2cc(C#N)ccc21,cell-free assay,,88
Cc1cc(O)cc(C)c1C[C@H](N)C(=O)N1CCc2ccc(Cc3ccccc3[N+](=O)[O-])cc2C1,"ligand displacement, radioligand",cell membranes,10
Cc1cc(C)c(C[C@H](NC(=O)[C@@H](CCCNC(=N)N)NC(=O)[C@@H](N)Cc2c(C)cc(O)cc2C)C(=O)N[C@@H](CCCCN)C(N)=O)c(C)c1,"ligand displacement, radioligand",cell membranes,0.158
Cc1cc(O)cc(C)c1C[C@H](N)C(=O)N1CCc2ccc(Cc3cccc(N)c3)cc2C1,"ligand displacement, radioligand",cell membranes,9.7
C[C@@H](NC(=O)C[C@@H](N)Cc1ccc(O)cc1)C(=O)NCC(=O)N[C@@H](Cc1ccccc1)C(=O)NNC(=O)[C@H](Cc1ccccc1)NC(=O)CNC(=O)[C@@H](C)NC(=O)C[C@@H](N)Cc1ccc(O)cc1,"ligand displacement, radioligand",,62
CCCC[C@@H](NC(=O)[C@@H](N)Cc1ccc(O)cc1)C(=O)NCC(=O)N[C@@H](Cc1ccc(F)cc1)C(=O)N(C)CCC[C@@]1(c2ccc(F)cc2)OCc2cc(C#N)ccc21,cell-free assay,,16
Cc1cccc(Cc2ccc3c(c2)CN(C(=O)[C@@H](N)Cc2c(C)cc(O)cc2C)CC3)c1,"ligand displacement, radioligand",cell membranes,3.1
